# Measured values reported in ChEMBL document CHEMBL1145787, “Synthesis and structure-activity relationship of N-substituted 4-arylsulfonylpiperidine-4-hydroxamic acids as novel, orally active matrix metalloproteinase inhibitors for the treatment of osteoarthritis” (J Med Chem, 2003).
# What was measured:
# [1] = molecular target: T1, Interstitial collagenase (Homo sapiens) (UniProt P03956); assay: Inhibition of Matrix metalloprotease-1 at 10 uM
# T1 sequence (whole entry): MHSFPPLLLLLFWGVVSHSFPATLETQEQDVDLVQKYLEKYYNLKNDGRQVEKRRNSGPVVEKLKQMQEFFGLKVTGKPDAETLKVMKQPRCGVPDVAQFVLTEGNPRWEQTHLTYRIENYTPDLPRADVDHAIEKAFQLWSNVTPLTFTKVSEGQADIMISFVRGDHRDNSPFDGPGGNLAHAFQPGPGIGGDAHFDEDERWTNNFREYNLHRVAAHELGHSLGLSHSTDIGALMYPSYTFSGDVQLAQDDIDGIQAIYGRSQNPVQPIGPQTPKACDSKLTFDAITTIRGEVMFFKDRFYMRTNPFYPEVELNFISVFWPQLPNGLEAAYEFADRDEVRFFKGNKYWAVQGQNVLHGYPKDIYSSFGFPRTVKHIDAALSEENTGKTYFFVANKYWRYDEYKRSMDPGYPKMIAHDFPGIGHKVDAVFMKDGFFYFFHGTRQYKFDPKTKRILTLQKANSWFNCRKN
# How it was run: (§1)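 Dose–response curves were not generated when inhibition was below 60% at 10 μM.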
# [2] = molecular target: T2, Disintegrin and metalloproteinase domain-containing protein 17 (Homo sapiens, UniProt P78536); assay: Inhibition of Tumor necrosis factor alpha converting enzyme (TACE) at 10 uM; how it was run: as §1
# T2 sequence (P78536 whole entry, the tested form may be a part): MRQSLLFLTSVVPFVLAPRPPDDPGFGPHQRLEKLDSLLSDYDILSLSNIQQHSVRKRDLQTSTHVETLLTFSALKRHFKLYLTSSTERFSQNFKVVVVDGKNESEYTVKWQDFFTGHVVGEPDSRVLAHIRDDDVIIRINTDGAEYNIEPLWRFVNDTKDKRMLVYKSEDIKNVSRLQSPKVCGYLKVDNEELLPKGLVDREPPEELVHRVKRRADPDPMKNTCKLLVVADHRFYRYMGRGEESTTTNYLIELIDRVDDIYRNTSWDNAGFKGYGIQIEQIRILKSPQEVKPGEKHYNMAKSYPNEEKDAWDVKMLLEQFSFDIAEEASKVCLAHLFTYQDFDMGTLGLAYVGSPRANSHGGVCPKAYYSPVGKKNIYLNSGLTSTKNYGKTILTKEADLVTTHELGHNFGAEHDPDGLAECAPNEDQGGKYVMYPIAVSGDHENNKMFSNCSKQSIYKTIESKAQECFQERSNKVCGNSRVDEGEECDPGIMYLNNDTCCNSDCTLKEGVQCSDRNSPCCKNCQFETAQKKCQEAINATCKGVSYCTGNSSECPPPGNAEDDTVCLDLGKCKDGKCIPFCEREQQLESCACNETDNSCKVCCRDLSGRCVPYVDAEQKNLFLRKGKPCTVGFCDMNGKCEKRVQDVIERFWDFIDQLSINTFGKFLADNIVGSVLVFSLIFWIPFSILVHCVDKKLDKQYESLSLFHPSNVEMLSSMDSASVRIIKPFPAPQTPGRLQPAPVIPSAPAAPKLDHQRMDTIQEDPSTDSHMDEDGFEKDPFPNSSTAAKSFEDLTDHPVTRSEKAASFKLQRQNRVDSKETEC
# [3] = In vivo inhibitory activity against Matrix metalloprotease enzyme by dialysis implant assay, value are relative to activity of CGS-27023 (64+/-3) at 25 mg/kg. po; assay type: functional
# [4] = molecular target: Matrix metalloproteinase-9 (Homo sapiens, UniProt P14780); assay: In vitro inhibitory activity against matrix metalloprotease-9.
# Chain of Matrix metalloproteinase-9 (P14780 whole entry): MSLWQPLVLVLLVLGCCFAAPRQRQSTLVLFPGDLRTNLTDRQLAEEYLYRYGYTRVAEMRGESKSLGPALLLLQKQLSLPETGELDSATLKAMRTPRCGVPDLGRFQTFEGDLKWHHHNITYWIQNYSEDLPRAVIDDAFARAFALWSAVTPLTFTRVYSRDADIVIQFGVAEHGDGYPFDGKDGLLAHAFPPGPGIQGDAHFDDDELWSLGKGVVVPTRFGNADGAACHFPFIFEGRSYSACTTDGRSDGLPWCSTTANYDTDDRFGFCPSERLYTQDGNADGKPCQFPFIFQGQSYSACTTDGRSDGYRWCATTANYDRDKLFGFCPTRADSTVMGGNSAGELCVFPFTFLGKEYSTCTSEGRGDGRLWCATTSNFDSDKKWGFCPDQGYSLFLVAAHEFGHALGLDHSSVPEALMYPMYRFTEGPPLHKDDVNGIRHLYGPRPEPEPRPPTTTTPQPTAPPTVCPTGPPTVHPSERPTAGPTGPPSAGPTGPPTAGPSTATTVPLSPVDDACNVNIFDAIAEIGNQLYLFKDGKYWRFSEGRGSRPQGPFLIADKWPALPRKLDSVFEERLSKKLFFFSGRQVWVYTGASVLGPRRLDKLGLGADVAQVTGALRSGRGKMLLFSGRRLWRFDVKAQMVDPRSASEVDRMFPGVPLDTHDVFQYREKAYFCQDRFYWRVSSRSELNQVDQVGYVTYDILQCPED
# Interstitial collagenase = molecular target: T3, Interstitial collagenase (Homo sapiens, UniProt P03956); assay: In vitro inhibitory activity against matrix metalloprotease-1
# T3 sequence (P03956 whole entry): T1 sequence (whole entry)
# [5] = molecular target: T2, Disintegrin and metalloproteinase domain-containing protein 17; assay: In vitro inhibitory activity against tumor necrosis factor alpha converting enzyme (TACE).
# Collagenase 3 = Collagenase 3 (Homo sapiens, UniProt P45452)
# [6] = In vivo inhibitory activity against Matrix metalloprotease enzyme by dialysis implant assay, value is relative to activity of CGS-27023 (51+/-3) at 25 mg/kg. po; assay type: functional
# [7] = In vivo inhibition of Matrix metalloprotease enzyme by Sponge-wrapped cartilage assay, value are relative to activity of CGS-27023 (33+/-2) at 25 mg/kg. po. bid; assay type: functional
# [8] = In vivo inhibitory activity against Matrix metalloprotease enzyme by dialysis implant assay, value is relative to activity of CGS-27023 (75+/-2) at 25 mg/kg. po; assay type: functional
# [9] = In vivo inhibition of Matrix metalloprotease enzyme by Sponge-wrapped cartilage assay, compared to activity of RS-130830 (20+/-2) at 5 mg/kg. po. bid; assay type: functional
# [10] = In vivo inhibition of Matrix metalloprotease enzyme by Sponge-wrapped cartilage assay, compared to activity of RS-130830 (inactive) at 5 mg/kg. po. qd; assay type: functional
# [11] = In vivo inhibition of Matrix metalloprotease enzyme by Sponge-wrapped cartilage assay, value is relative to activity of RS-130830 (40+/-3) at 10 mg/kg. po. bid; assay type: functional
# Oryctolagus cuniculus = assay: Effect of compound on cartilage in surgically induced osteoarthritis (OA) model in rabbit at 25 mg/kg; assay type: functional
# How it was run: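 Rabbits had anterior cruciate ligament transection plus meniscectomy in one knee, with sham surgery on the contralateral knee. From day 10 after surgery, groups of 12 were dosed once daily by oral gavage with vehicle, test compound or the RS-130830 reference for 4 weeks. Knee joints were then collected and scored for gross pathological changes by blinded investigators.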
# Rattus norvegicus = assay: In vivo inhibition of by Matrix metalloprotease enzyme Sponge-wrapped cartilage assay at 5 mg/kg. po. bid; assay type: functional
# [12] = In vivo inhibitory activity against Matrix metalloprotease enzyme by dialysis implant assay, value is relative to activity of CGS-27023 (68+/5-) at 25 mg/kg. po; assay type: functional
# [13] = In vivo inhibition of Matrix metalloprotease enzyme by Sponge-wrapped cartilage assay, value are relative to activity of RS-130830 (27+/-3) at 10 mg/kg. po. bid; assay type: functional
# [14] = In vivo inhibitory activity against Matrix metalloprotease enzyme by dialysis implant assay, value is relative to activity of CGS-27023 (61+/-3) at 25 mg/kg. po; assay type: functional
# [15] = In vivo inhibition of Matrix metalloprotease enzyme by Sponge-wrapped cartilage assay, value is relative to activity of RS-130830 (23+/-3) at 10 mg/kg. po. bid; assay type: functional
# [16] = In vivo inhibitory activity against Matrix metalloprotease enzyme by dialysis implant assay, value is relative to activity of CGS-27023 (54+/-2) at 25 mg/kg. po; assay type: functional
# [17] = In vivo inhibitory activity against Matrix metalloprotease enzyme by dialysis implant assay, value is relative to activity of CGS-27023 (76+/-3) at 25 mg/kg. po; assay type: functional
# [18] = In vivo inhibitory activity against Matrix metalloprotease enzyme by dialysis implant assay, value is relative to activity of CGS-27023 (64+/-2) at 25 mg/kg. po; assay type: functional
# [19] = In vivo inhibition of Matrix metalloprotease enzyme by Sponge-wrapped cartilage assay, value is relative to activity of RS-130830 (27+/-3) at 10 mg/kg. po. bid; assay type: functional
# [20] = In vivo inhibitory activity against Matrix metalloprotease enzyme by dialysis implant assay, value is relative to activity of CGS-27023 (60+/-3) at 25 mg/kg. po; assay type: functional
# [21] = In vivo inhibitory activity against Matrix metalloprotease enzyme by dialysis implant assay, value is relative to activity of CGS-27023 (42+/-2) at 25 mg/kg. po; assay type: functional
# [22] = In vivo inhibition of Matrix metalloprotease enzyme by Sponge-wrapped cartilage assay, value is relative to activity of CGS-27023 (39+/-3) at 25 mg/kg. po. bid; assay type: functional
# [23] = In vivo inhibitory activity against Matrix metalloprotease enzyme by dialysis implant assay, value is relative to activity of CGS-27023 (62+/-5) at 25 mg/kg. po; assay type: functional
# [24] = In vivo inhibitory activity against Matrix metalloprotease enzyme by dialysis implant assay, value are relative to activity of CGS-27023 (73+/-4) at 25 mg/kg. po; assay type: functional
# [25] = In vivo inhibitory activity against Matrix metalloprotease enzyme by dialysis implant assay, value is relative to activity of CGS-27023 (74+/-2) at 25 mg/kg. po; assay type: functional
# [26] = In vivo inhibitory activity against Matrix metalloprotease enzyme by dialysis implant assay, value is relative to activity of CGS-27023 (60+/-2) at 25 mg/kg. po; assay type: functional
# [27] = In vivo inhibitory activity against Matrix metalloprotease enzyme by dialysis implant assay, value are relative to activity of CGS-27023 (67+/-3) at 25 mg/kg. po; assay type: functional
structure (smiles),measurement,setting,value
COc1ccc(S(=O)(=O)C2(C(=O)NO)CCN(C(C)(C)C)CC2)cc1,inhibition,[1],59%
same,inhibition,[2],9%
COc1ccc(S(=O)(=O)C2(C(=O)NO)CCN(Cc3ccc(-c4ccccn4)cc3)CC2)cc1,inhibition in vivo at 25 mg/kg,[3],78%
same,IC50,[4],6 nM
CCCCOc1ccc(S(=O)(=O)C2(C(=O)NO)CCOCC2)cc1,IC50,Interstitial collagenase,1380 nM
same,IC50,[4],9.2 nM
same,IC50,[5],177 nM
same,IC50,Collagenase 3,1.4 nM
COc1ccc(S(=O)(=O)C2(C(=O)NO)CCN(Cc3ccc4ccccc4c3)CC2)cc1,inhibition in vivo at 25 mg/kg,[6],62%
same,inhibition in vivo at 25 mg/kg,[7],14%
CCCCOc1ccc(S(=O)(=O)C2(C(=O)NO)CCN(Cc3ccc(OCCN4CCCCC4)cc3)CC2)cc1,inhibition in vivo at 25 mg/kg,[8],98%
same,inhibition in vivo at 5 mg/kg,[9],56%
same,inhibition in vivo at 5 mg/kg,[10],33%
same,inhibition in vivo at 10 mg/kg,[11],67%
O=C(NO)C1(CS(=O)(=O)c2ccc(Oc3ccc(Cl)cc3)cc2)CCOCC1 [CTS-1027],IC50,Interstitial collagenase,233 nM
same,gross pathology score at 25 mg/kg,Oryctolagus cuniculus,7.9 score
same,inhibition in vivo at 5 mg/kg,Rattus norvegicus,20%
same,IC50,[5],176 nM
COc1ccc(S(=O)(=O)C2(C(=O)NO)CCN(Cc3ccccc3)CC2)cc1,IC50,[4],10 nM
CCCCOc1ccc(S(=O)(=O)C2(C(=O)NO)CCN(Cc3ccc(Cl)c(Cl)c3)CC2)cc1,inhibition in vivo at 25 mg/kg,[3],14%
same,IC50,[4],20 nM
same,inhibition,[2],57%
same,IC50,Collagenase 3,5 nM
COc1ccc(S(=O)(=O)C2(C(=O)NO)CCN(CC=C(C)C)CC2)cc1,inhibition in vivo at 25 mg/kg,[12],57%
same,inhibition,[2],49%
COc1ccc(S(=O)(=O)C2(C(=O)NO)CCN(Cc3ccc(-c4ccccc4)cc3)CC2)cc1,inhibition in vivo at 25 mg/kg,[12],29%
same,IC50,Interstitial collagenase,1330 nM
same,IC50,[4],13 nM
same,IC50,[5],610 nM
same,IC50,Collagenase 3,3 nM
Cc1ccc(CN2CCC(C(=O)NO)(S(=O)(=O)c3ccc(OCc4ccc(Cl)cc4)cc3)CC2)cc1,IC50,Collagenase 3,6 nM
CC(C)CCOc1ccc(S(=O)(=O)C2(C(=O)NO)CCN(Cc3ccccc3)CC2)cc1,inhibition in vivo at 25 mg/kg,[3],80%
same,inhibition in vivo at 10 mg/kg,[13],34%
same,IC50,[4],4 nM
same,IC50,Collagenase 3,2 nM
CCN1CCC(C(=O)NO)(S(=O)(=O)c2ccc(Oc3ccc(Cl)cc3)cc2)CC1,inhibition in vivo at 25 mg/kg,[14],90%
same,inhibition in vivo at 10 mg/kg,[15],75%
same,IC50,[4],1 nM
same,IC50,Collagenase 3,1 nM
CCCCOc1ccc(S(=O)(=O)C2(C(=O)NO)CCN(CCOc3ccccc3)CC2)cc1,inhibition in vivo at 25 mg/kg,[16],29%
same,IC50,[4],5 nM
CCCCN1CCC(C(=O)NO)(S(=O)(=O)c2ccc(OC)cc2)CC1,inhibition in vivo at 25 mg/kg,[17],56%
same,inhibition,[1],56%
same,inhibition,[2],15%
COc1ccc(S(=O)(=O)C2(C(=O)NO)CCN(Cc3ccc(Cl)c(Cl)c3)CC2)cc1,inhibition in vivo at 25 mg/kg,[6],47%
same,IC50,[4],6 nM
same,IC50,Collagenase 3,2 nM
CCCCOc1ccc(S(=O)(=O)C2(C(=O)NO)CCN(CC)CC2)cc1,inhibition in vivo at 25 mg/kg,[18],64%
same,inhibition in vivo at 10 mg/kg,[19],34%
same,inhibition,[2],51%
same,IC50,Collagenase 3,2 nM
O=C(NO)C1(S(=O)(=O)c2ccc(Oc3ccc(Cl)cc3)cc2)CCNCC1,IC50,Interstitial collagenase,1260 nM
same,IC50,[4],2 nM
same,IC50,[5],848 nM
same,IC50,Collagenase 3,2 nM
COc1ccc(S(=O)(=O)C2(C(=O)NO)CCN(Cc3ccc(F)cc3)CC2)cc1,inhibition in vivo at 25 mg/kg,[17],83%
same,IC50,[4],16 nM
same,IC50,Collagenase 3,2 nM
COc1ccc(S(=O)(=O)C2(C(=O)NO)CCN(CCCOc3ccccc3)CC2)cc1,inhibition in vivo at 25 mg/kg,[20],28%
same,inhibition,[2],50%
same,IC50,Collagenase 3,4 nM
COc1ccc(S(=O)(=O)C2(C(=O)NO)CCN(Cc3ccc(OCCN4CCCCC4)cc3)CC2)cc1,inhibition in vivo at 25 mg/kg,[21],53%
same,inhibition in vivo at 25 mg/kg,[22],56%
same,IC50,[4],3 nM
same,IC50,Collagenase 3,3 nM
COc1ccc(CCN2CCC(C(=O)NO)(S(=O)(=O)c3ccc(OC)cc3)CC2)cc1,inhibition in vivo at 25 mg/kg,[23],48%
same,inhibition,[2],53%
same,IC50,Collagenase 3,2 nM
COc1ccc(S(=O)(=O)C2(C(=O)NO)CCN(Cc3ccc(Br)cc3)CC2)cc1,inhibition in vivo at 25 mg/kg,[6],51%
same,IC50,[4],10 nM
same,inhibition,[2],71%
same,IC50,Collagenase 3,2 nM
COc1ccc(CN2CCC(C(=O)NO)(S(=O)(=O)c3ccc(Oc4ccc(Cl)cc4)cc3)CC2)cc1,inhibition in vivo at 25 mg/kg,[24],93%
same,IC50,Interstitial collagenase,490 nM
same,IC50,[5],492 nM
COc1ccc(S(=O)(=O)C2(C(=O)NO)CCN(CCc3ccccc3)CC2)cc1,inhibition in vivo at 25 mg/kg,[23],68%
same,IC50,Collagenase 3,9 nM
COc1ccc(S(=O)(=O)C2(C(=O)NO)CCN(C3CCCCCCC3)CC2)cc1,inhibition in vivo at 25 mg/kg,[25],71%
same,inhibition,[2],22%
COc1ccc(S(=O)(=O)C2(C(=O)NO)CCN(Cc3cccc(OC)c3)CC2)cc1,inhibition in vivo at 25 mg/kg,[26],70%
same,IC50,[4],9 nM
CCCCOc1ccc(S(=O)(=O)C2(C(=O)NO)CCN(Cc3cccc(OC)c3)CC2)cc1,inhibition in vivo at 25 mg/kg,[27],82%
same,IC50,[4],3 nM
COc1ccc(S(=O)(=O)C2(C(=O)NO)CCN(CCOc3ccccc3)CC2)cc1,inhibition in vivo at 25 mg/kg,[16],6%
same,IC50,[4],26 nM
same,IC50,Collagenase 3,3 nM
